Reference: ChEMBL document CHEMBL3769308, “Melanin-Concentrating Hormone Receptor 1 Antagonists Lacking an Aliphatic Amine: Synthesis and Structure-Activity Relationships of Novel 1-(Imidazo[1,2-a]pyridin-6-yl)pyridin-2(1H)-one Derivatives” (J Med Chem, 2016)

How the values were obtained:
[1] = molecular target: Melanin-concentrating hormone receptor 1 (Rattus norvegicus, UniProt P97639); test: Displacement of [125I]-MCH (4 to 19 residues) from rat MCHR1 expressed in CHO cell membranes after 1 hr by liquid scintillation counting analysis
Method in brief: (§1)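 Membranes from MCHR1-expressing CHO cells, homogenized in NaHCO3/EDTA with protease inhibitors, 100000g pellet held at 2 mg/mL protein in 20 mM Tris-HCl pH 7.5, 5 mM EDTA, protease inhibitors.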

[2] = molecular target: T1, Melanin-concentrating hormone receptor 1 (Homo sapiens, UniProt Q99705); test: Displacement of [125I]-MCH (4 to19 residues) from human MCHR1 expressed in CHO cell membranes after 1 hr by liquid scintillation counting analysis; method in brief: as §1
[3] = molecular target: T1, Melanin-concentrating hormone receptor 1; format: functional, cell-based, CHO
[4] = tested on: Rattus norvegicus; test: Antiobesity activity in diet-induced obese F344/jcl rat assessed as reduction in body weight at 1 mg/kg, po qd administered through repeated dosing for 2 weeks measured during 2 weeks of dosing relative to vehicle-treated control; format: functional; parameters: scale not given: the % may be the effect or the level left
Method in brief: (§2)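 Male DIO F344/Jcl rats (45 weeks old) on high-fat diet since 5 weeks of age, singly housed, habituated to oral dosing with tap water, grouped by day−1 food intake and body weight. Once-daily oral dosing in 0.5% methylcellulose at 2 mL/kg for 2 weeks, 1−3 h before dark onset, 6 rats/group. Food intake measured every 2 or 3 days; body weight change as % of initial.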

[5] = tested on: Rattus norvegicus; test: Anorectic activity in diet-induced obese F344/jcl rat assessed as inhibition of cumulative food intake at 1 mg/kg, po qd administered through repeated dosing for 2 weeks measured during 2 weeks of dosing relative to vehicle-treated control; format: functional; details: 336 h; method in brief: as §2
[6] = Lipophilicity, log D of the compound at pH 7.4; format: physicochemical; details: buffer
Method in brief: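 Chromatographic HPLC method with UV detection, estimating octanol/buffer partition at pH 7.4.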

[7] = species on record: Rattus norvegicus; test: animal or person; details: F344/jcl, po, 48 h, read-out: INH
[8] = species on record: Rattus norvegicus; test: animal or person; details: F344/jcl, po, 336 h, read-out: INH
[9] = species on record: Rattus norvegicus; test: animal or person; details: F344/jcl, po, 336 h, read-out: INH; remark: listed apart in the source
[10] = Total clearance in Sprague-Dawley rat at 0.1 mg/kg, iv administered through cassette dosing by LC/MS/MS analysis; format: ADME, organism-based; details: in vivo
Method in brief: (§3)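 Nonfasted male SD rats (8 weeks old, n = 3) given 0.1 mg/kg iv by cassette dosing; plasma deproteinized with acetonitrile, centrifuged, and supernatant concentrations measured by LC/MS/MS.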

[11] = Ratio of drug level in brain to plasma in diet-induced obese F344/jcl rat at 10 mg/kg, po administered on day 1 measured 24 hrs post dose; format: ADME, organism-based; details: read-out: BPR
Method in brief: (§4)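 From the DIO F344 rat 2-day feeding study (oral, 0.5% methylcellulose): plasma and brain concentrations taken 24 h after the day-1 dose; brain/plasma ratio from these.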

[12] = Plasma concentration in diet-induced obese F344/jcl rat at 10 mg/kg, po administered on day 1 measured 24 hrs post dose; format: ADME, organism-based; method in brief: as §4
[13] = tested on: Plasma; test: Free plasma concentration in diet-induced obese F344/jcl rat at 10 mg/kg administered after 24 hrs in day 1; format: ADME, organism-based; details: in vivo
Method in brief: (§5)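 Plasma level 24 h after day-1 oral dose in DIO F344 rats multiplied by the free fraction measured in DIO rat plasma to give free concentration.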

[14] = Cmax in Sprague-Dawley rat at 1 mg/kg, po administered through cassette dosing by LC/MS/MS analysis; format: ADME, organism-based; parameters: dose 1 mg/kg, route oral; details: in vivo
[15] = tested on: HepG2; test: Induction of phospholipidosis in human HepG2 cells at 0.6 to 20 uM after 24 hrs by NBD-PE-based fluorometric analysis; format: cell-based; details: hepg2, 24 h
Method in brief: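 HepG2 cells in DMEM with 5% FBS, precultured 24 h, then exposed 24 h at 37 °C to 60 μM NBD-PE medium plus compound medium (0.6 or 20 μM, added 1:1); amiodarone 10 μM final as reference. NBD-PE uptake fluorescence (ex 485/em 538), blank subtracted, expressed relative to amiodarone; maximum value taken.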

[16] = tested on: Mus musculus; test: Anorectic activity in po dosed high fat diet fed wild type mouse assessed as reduction of food intake administered for 3 days measured during 3 days of dosing; format: functional, organism-based
Method in brief: (§6)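 Male MCHR1-deficient and wild-type littermate mice (45 weeks old) on high-fat diet D12451 from 5 weeks, singly housed, acclimated with 0.5 mL tap water dosing, grouped by day −3 to −1 intake and day −1 weight. Oral vehicle (0.5% methylcellulose) or suspension at 10 mL/kg for 3 days, n = 5–6; cumulative 3-day intake; Williams test.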

[17] = Unbound fraction in po dosed diet-induced obese F344/jcl rat plasma; format: ADME, organism-based
[18] = Ratio of drug level in brain to plasma in diet-induced obese F344/jcl rat at 3 mg/kg, po administered on day 1 measured 24 hrs post dose; format: ADME, organism-based; details: read-out: BPR; method in brief: as §4
[19] = Tmax in Sprague-Dawley rat at 1 mg/kg, po administered through cassette dosing by LC/MS/MS analysis; format: ADME, organism-based; details: in vivo
[20] = tested on: Rattus norvegicus; test: Antiobesity activity in diet-induced obese F344/jcl rat assessed as reduction in body weight at 3 mg/kg, po qd administered through repeated dosing for 2 weeks measured during 2 weeks of dosing relative to vehicle-treated control; format: functional; parameters: scale not given: the % may be the effect or the level left
Method in brief: (§7)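 Male DIO F344/Jcl rats (45 weeks old, high-fat diet), habituated and grouped as for feeding study; once-daily oral dosing in 0.5% methylcellulose at 2 mL/kg for 2 weeks, 1–3 h before dark onset after weighing, n = 6. Body weight change as percent of initial weight, compared with vehicle.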

[21] = Drug uptake in diet-induced obese F344/jcl rat brain at 3 mg/kg, po administered on day 1 measured 24 hrs post dose; format: ADME, organism-based; details: read-out: Drug uptake; method in brief: as §4
[22] = Drug uptake in diet-induced obese F344/jcl rat brain at 10 mg/kg, po administered on day 1 measured 24 hrs post dose; format: ADME, organism-based; method in brief: as §4
[23] = Volume of distribution at steady state in Sprague-Dawley rat at 0.1 mg/kg, iv by LC/MS/MS analysis; format: ADME, organism-based; details: in vivo, read-out: Vdss; method in brief: as §3
[24] = tested on: Mus musculus; test: Effect on food intake in MCHR-deficient high fat diet fed mouse at 10 to 30 mg/kg, po administered for 3 days measured during 3 days of dosing; format: ADME, organism-based; details: in vivo, 72 h; method in brief: as §6
[25] = tested on: Plasma; test: Free plasma concentration in diet-induced obese F344/jcl rat at 3 mg/kg, po administered on day 1 measured 24 hrs post dose; format: ADME, organism-based; details: in vivo; method in brief: as §5
[26] = Plasma concentration in diet-induced obese F344/jcl rat at 3 mg/kg, po administered on day 1 measured 24 hrs post dose; format: ADME, organism-based; method in brief: as §4
[27] = tested on: Rattus norvegicus; test: Antiobesity activity in diet-induced obese F344/jcl rat assessed as reduction in body weight at 10 mg/kg, po qd administered through repeated dosing for 2 weeks measured during 2 weeks of dosing relative to vehicle-treated control; format: functional; parameters: scale not given: the % may be the effect or the level left; method in brief: as §7
[28] = species on record: Rattus norvegicus; test: animal or person; details: F344/jcl, po, 48 h, read-out: INH; remark: listed apart in the source
[29] = Oral bioavailability in Sprague-Dawley rat at 1 mg/kg, administered through cassette dosing by LC/MS/MS analysis; format: ADME, organism-based; details: in vivo
[30] = AUC (0 to 8 hrs) in Sprague-Dawley rat at 1 mg/kg, po administered through cassette dosing by LC/MS/MS analysis; format: ADME, organism-based; parameters: time < 8 hr, dose 1 mg/kg, route oral; details: in vivo

Chain of Melanin-concentrating hormone receptor 1 (Rattus norvegicus, UniProt P97639) (P97639 whole entry, the tested form may be a part): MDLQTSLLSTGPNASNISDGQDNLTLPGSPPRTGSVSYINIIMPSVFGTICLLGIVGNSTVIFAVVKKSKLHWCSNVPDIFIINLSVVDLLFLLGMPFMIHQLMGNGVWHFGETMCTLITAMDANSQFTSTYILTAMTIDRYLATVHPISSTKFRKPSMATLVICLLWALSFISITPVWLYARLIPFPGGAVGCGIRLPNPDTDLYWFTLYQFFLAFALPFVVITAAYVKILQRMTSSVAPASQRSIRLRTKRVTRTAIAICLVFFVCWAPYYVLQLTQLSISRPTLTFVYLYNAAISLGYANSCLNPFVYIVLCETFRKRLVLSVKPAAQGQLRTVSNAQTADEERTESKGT
T1 sequence (Q99705 whole entry, the tested form may be a part): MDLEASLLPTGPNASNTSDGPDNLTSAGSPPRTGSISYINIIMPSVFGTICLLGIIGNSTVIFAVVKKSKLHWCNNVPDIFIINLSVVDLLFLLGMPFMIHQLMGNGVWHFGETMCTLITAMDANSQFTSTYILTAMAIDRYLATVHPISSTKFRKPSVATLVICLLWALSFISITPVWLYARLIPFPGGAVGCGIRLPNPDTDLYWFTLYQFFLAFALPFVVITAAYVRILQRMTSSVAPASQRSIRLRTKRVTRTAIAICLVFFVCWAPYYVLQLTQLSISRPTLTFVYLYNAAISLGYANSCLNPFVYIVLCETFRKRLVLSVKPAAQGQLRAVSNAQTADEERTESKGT

## Cc1c(C2CC2)cc2ccc(NC(=O)COc3ccc(OC(F)(F)F)cc3)cn12
[1]
  IC50: > 1000 nM
[2]
  IC50: > 1000 nM

## Cc1oc2ccc(NC(=O)COc3ccc(OC(F)(F)F)cc3)cc2c1C
[1]
  IC50: > 1000 nM
[2]
  IC50: > 1000 nM

## Cc1c(C2CC2)nc2ccc(-n3ccc(OCc4ccsc4)cc3=O)cn12
[1]
  IC50: 54 nM
[2]
  IC50: 25 nM

## Cc1c(C2CC2)nc2ccc(-n3ccc(OCc4ccc(C(C)C)cc4)cc3=O)cn12
[1]
  IC50: 240 nM
[2]
  IC50: 410 nM

## Cc1c(C2CC2)nc2ccc(NC(=O)COc3ccc(OC(F)(F)F)cc3)cn12
[1]
  IC50: 6.3 nM
[2]
  IC50: 3 nM

## Cc1c(C2CC2)nc2ccc(-n3ccc(OCc4csc(Cl)c4)cc3=O)cn12
[3]
  IC50: 19 nM
[1]
  IC50: 7.5 nM
[2]
  IC50: 7.7 nM

## CC(C)CC(N(C)C)C1(c2ccc(Cl)cc2)CCC1 (stereo not drawn) [SIBUTRAMINE]
[4]
  Activity: 3.4%
[5]
  inhibition in vivo at 1 mg/kg: 21.5%

## Cc1c(C2CC2)nc2ccc(-n3ccc(OCc4csc(C(F)(F)F)c4)cc3=O)cn12
[1]
  IC50: 15 nM
[2]
  IC50: 17 nM

## Cc1c(C#N)nc2ccc(-n3ccc(OCc4ccc(F)cc4)cc3=O)cn12
[1]
  IC50: > 1000 nM
[2]
  IC50: > 1000 nM

## Cc1c(C2CC2)nc2ccc(-n3ccc(OCc4ccc(Cl)cc4)nc3=O)cn12
[6]
  logD: 2.8
[3]
  IC50: 140 nM
[1]
  IC50: 30 nM
[2]
  IC50: 37 nM

## CC(=O)c1nc2ccc(-n3ccc(OCc4ccc(F)cc4)cc3=O)cn2c1C
[1]
  IC50: > 1000 nM
[2]
  IC50: > 1000 nM

## CCc1nc2ccc(-n3ccc(OCc4ccccc4)cc3=O)cn2c1C
[1]
  IC50: 120 nM
[2]
  IC50: 120 nM

## Cc1c(C2CC2)nc2ccc(-n3ccc(OCc4ccc(Cl)cn4)cc3=O)cn12
[1]
  IC50: 19 nM
[2]
  IC50: 24 nM

## Cc1c(C2CC2)nc2ccc(-n3cccc(OCc4ccc(Cl)cc4)c3=O)cn12
[1]
  IC50: 650 nM
[2]
  IC50: 990 nM

## Cc1c(C2CC2)nc2ccc(-n3ccc(OCc4ccc(Cl)cc4)cc3=O)cn12
[7]
  inhibition in vivo at 3 mg/kg: 15%
[8]
  inhibition in vivo at 10 mg/kg: 36.2%
[9]
  inhibition in vivo at 3 mg/kg: 15.4%
[10]
  clearance: 5.2 mL/min/kg
[6]
  logD: 3.2
[3]
  IC50: 23 nM
[11]
  Kp at 24 h: 0.62
[12]
  concentration at 24 h: 1350 ng/mL
[13]
  Cp(f): 66.5 nM
[14]
  Cmax: 313 ng/mL
[15]
  Activity: Non-toxic
[16]
  Activity: Dose-dependent effect
[1]
  IC50: 20 nM
[17]
  fraction unbound: 0.02
[2]
  IC50: 26 nM
[18]
  Kp at 24 h: 0.61
[19]
  Tmax: 2 h
[20]
  Activity: 3.7%
[21]
  concentration at 24 h: 218 ng/g
[22]
  concentration at 24 h: 841 ng/g
[23]
  Vd: 1.05 L/kg
[24]
  Activity: Non-toxic
[25]
  Cp(f): 17.2 nM
[26]
  concentration at 24 h: 351 ng/mL
[27]
  Activity: 8.6%
[28]
  inhibition in vivo at 10 mg/kg: 29.6%
[29]
  bioavailability: 58%
[30]
  AUC(0-t) at 8 h: 1880 ng·h/mL

## Cc1c(C2CC2)nc2ccc(-n3cccc(Oc4ccc(OC(F)(F)F)cc4)c3=O)cn12
[1]
  IC50: 240 nM
[2]
  IC50: 270 nM

## Cc1c(C2CC2)nc2ccc(-n3ccc(OCc4cncnc4)cc3=O)cn12
[1]
  IC50: > 1000 nM
[2]
  IC50: > 1000 nM

## Cc1c(C2CC2)nc2ccc(-n3ccc4oc(-c5ccc(Cl)cc5)cc4c3=O)cn12
[3]
  IC50: 42 nM
[1]
  IC50: 11 nM
[2]
  IC50: 6.8 nM

## Cc1c(C2CC2)nc2ccc(-n3ccc(OCc4ccc(C(F)(F)F)cc4)cc3=O)cn12
[1]
  IC50: 82 nM
[2]
  IC50: 72 nM
